Assay: Binding affinity to blood-brain barrier choline transporter in rat brain assessed as inhibition of [3H]choline uptake
Assay type: tissue-based
How it was run: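 In situ rat brain perfusion (Takasato method, Allen and Smith modification). Analog co-perfused at a single concentration, with brain uptake of [3H]-choline measured. Ki is the analog concentration inhibiting 50% of [3H]-choline uptake into brain, derived from the single-concentration inhibition. n = 4–6 animals. Ki values compared by ANOVA with Bonferroni multiple comparisons test.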

| Structure (SMILES) | Ki [µM] |
| --- | --- |
| Cc1cc[n+](CCC#Cc2ccc(C#CCC[n+]3ccc(C)cc3)cc2)cc1 | 8.5 |
| Cc1ccc[n+](CCCC#Cc2ccccc2C#CCCC[n+]2cccc(C)c2)c1 | 319 |
| Cc1ccc[n+](CCCCCCCCC[n+]2cccc(C)c2)c1 | 30 |
| c1ccc2c[n+](CCCCCCCCCC[n+]3ccc4ccccc4c3)ccc2c1 | 10 |
| Cc1ccc[n+](CCC#Cc2ccc(C#CCC[n+]3cccc(C)c3)cc2)c1 | 15 |
| Cc1ccc[n+](CCCCCCCCCCC[n+]2cccc(C)c2)c1 | 36 |
| C[N+](C)(C)CCO [CHOLINE] | 41 |
| C(#Cc1ccc(C#CCC[n+]2ccc3c(c2)CCCC3)cc1)CC[n+]1ccc2c(c1)CCCC2 | 5.4 |
| Cc1ccc[n+](CCCCCCCCCCCC[n+]2cccc(C)c2)c1 | 36 |
| c1ccc2c[n+](CCCCCC[n+]3ccc4ccccc4c3)ccc2c1 | 29 |
| CCCCCCCC[n+]1cccc([C@@H]2CCCN2C)c1 | 49 |
| Cc1cc(C)c[n+](CCC#Cc2ccc(C#CCC[n+]3cc(C)cc(C)c3)cc2)c1 | 7.4 |
| Cc1ccc[n+](CCCCCCCCCC[n+]2cccc(C)c2)c1 | 22 |
| Cc1cc[n+](CCC#Cc2ccc(C#CCC[n+]3ccc(C)c(C)c3)cc2)cc1C | 8.4 |
| Cc1ccc[n+](CCCCCCCC[n+]2cccc(C)c2)c1 | 24 |
| Cc1ccc[n+](CCCCCC[n+]2cccc(C)c2)c1 | 26 |
| Cc1ccc[n+](CCCC#Cc2cccc(C#CCCC[n+]3cccc(C)c3)c2)c1 | 140 |
| c1ccc2c[n+](CCCCCCCCCCCC[n+]3ccc4ccccc4c3)ccc2c1 | 22 |
